# Screening results from PubChem BioAssay.
# S1P1 ag-PAM = agonists and agonism potentiators of human S1P1 receptor; activation, % at 9.5 µM; S1P1 CRE-bla cells, forskolin, beta-lactamase FRET, potentiator mode; S1P1 agonist co-added at EC20, 2 nM; 100% = saturating reference agonist, 0% = basal; actives 0.57% (n = 56,000);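 active means activation above a cutoff set at the mean activation of all tested compounds plus 3 SD, cut at about 54% in these data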;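 further: forskolin at 4 µM as EC80 and the EC20 agonist is SEW2871; 100% = SEW2871 at its EC100 plus forskolin at EC80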
# Target sequence (P21453 whole entry, looked up): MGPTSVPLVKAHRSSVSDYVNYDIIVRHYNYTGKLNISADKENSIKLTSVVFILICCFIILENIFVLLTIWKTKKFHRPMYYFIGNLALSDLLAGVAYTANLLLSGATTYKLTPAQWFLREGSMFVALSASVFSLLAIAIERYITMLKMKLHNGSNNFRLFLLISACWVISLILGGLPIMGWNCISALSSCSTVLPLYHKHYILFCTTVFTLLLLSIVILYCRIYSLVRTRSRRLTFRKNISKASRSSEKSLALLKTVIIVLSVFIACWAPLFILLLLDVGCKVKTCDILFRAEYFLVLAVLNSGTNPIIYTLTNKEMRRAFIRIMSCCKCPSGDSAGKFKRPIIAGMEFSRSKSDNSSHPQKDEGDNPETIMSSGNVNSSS
# 5HT1a ag = agonists of human 5-HT1a serotonin receptor; activation, % at 10 µM; P08908; AID 567; CHO 5-HT1a Ga15 NFAT-bla reporter, FRET ratio; 0% basal, 100% maximal reference agonist; actives 0.56% (n = 65,000);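 active means activation above the screen-wide mean activation plus 3 SD, cut at about 19% in these data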;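 further: 0% = DMSO wells and 100% = 5-CT at EC100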
# 5-HT1A blocker = 5-HT1a (human) receptor antagonism. AID 612. inhibition, % at 10 µM. actives 0.68% (n = 62,000). P08908. CHO 5-HT1a Ga15 NFAT-bla reporter, antagonist mode;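 active means inhibition above the mean of all tested compounds plus 3 SD, cut at about 43% in these data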;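 further: receptor stimulated by 5-CT agonist at 100 nM near EC80; beta-lactamase reporter measured by ratiometric fluorescence of a cleavable substrate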
# HTR1E agonist = activates the human 5-HT1E serotonin receptor. P28566. CHO 5-HT1E Ga15 NFAT-bla reporter, FRET; 0% DMSO wells, 100% control agonist wells. activation, % at 6 µM. actives 0.69% (n = 65,000);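 active means activation above a set limit, the screen-wide mean activation plus 3 SD, cut at about 8.5% in these data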;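 further: 100% = positive control agonist at 1 µM giving full maximal response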
# S1P3 ag = activates the human S1P3 receptor; actives 0.1% (n = 60,000); S1P3 NFAT-BLA reporter cells, agonism, FRET ratio; relative to 1 µM S1P, basal subtracted; Q99500; activation, % at 4.5 µM;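 active means activation above the screen-wide mean plus 3 SD, cut at about 4.5% in these data, passing the limit was not always enough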
#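 Benchmarks: high control 1 µM S1P / System: stable CHO line with human S1P3, Gα16, NFAT-BLA reporter / Dosing: single compound concentration, 4.5 µM final / Timing: 4 h compound at 37 °C, 2 h substrate at RT / Measured by: FRET β-lactamase substrate fluorescence, excitation 405 nm, 460/535 nm emission ratio, background-subtracted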
# 5HT1E antag = 5-HT1E (human) receptor antagonism | inhibition, % at 6 µM | actives 0.99% (n = 65,000) | CHO 5-HT1E Ga15 NFAT-bla reporter, FRET, antagonist;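 active means inhibition above a set limit, the mean inhibition across every tested compound plus 3 SD, cut at about 29% in these data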;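 further: signal is the 460 over 535 nm emission ratio of beta-lactamase substrate; 0% = agonist plus DMSO wells and 100% = wells without agonist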
# The depositor's hits bear a star; · = not tested or not shown. Sampled rows, rich in hits. Any-hit rate of the full collection: about 3%.
SMILES,S1P1 ag-PAM,5HT1a ag,5-HT1A blocker,HTR1E agonist,S1P3 ag,5HT1E antag
O=C(c1ccc(CS(=O)(=O)c2ccccc2)o1)N1CCN(c2ncccn2)CC1,-15,-5,-4,1,0,1
CCOC(=O)N1CCC(NC(=O)c2cc3c(-c4ccc(OC)c(OC)c4)nn(C)c3s2)CC1,2,0,15,0,-2,29*
CCOc1ccc(N2C(=O)CC(N3CCN(C4CCc5ccccc5C4)CC3)C2=O)cc1 (configuration not stated),-7,-3,9,-1,-2,4
c1ccc2c(c1)nc(N1CCOCC1)c1c3ccccc3[nH]c21,-13,2,0,-1,-1,2
Cc1c(-c2ccccc2)nc(N)c(C#N)c1-c1ccco1,-81,17,-2,0,0,31*
Cc1ccccc1S(=O)(=O)Cc1ccc(C(=O)N2CCN(c3cccc(C)c3C)CC2)o1,29,2,16,32*,-2,22
COc1cccc(-c2nn(C)c3sc(C(=O)NCc4ccc(C)o4)cc23)c1,-13,-4,17,0,1,18
CCC(=O)Nc1cc(C)c(NC(=O)c2ccco2)cn1,·,1,3,0,·,1
CC(=O)C(Sc1nc(-c2ccc(F)cc2)nc2c1c(=O)n(C)c(=O)n2C)C(C)=O,7,2,6,-1,0,97*
COc1cccc(-n2c(SCC(=O)Nc3cc(C)on3)nc3c([nH]c4ccccc43)c2=O)c1,-59,0,28,0,0,32*
COc1ccc(C(=O)Nc2ccc(Cl)cc2C(=O)NCc2ccco2)cc1OC,-32,-4,5,0,-2,40*
O=C(c1ccco1)N(CCCN1CCOCC1)c1nc(-c2ccc(F)cc2)cs1,9,0,14,1,-1,8
O=C(NC1CCCCC1)C1CCN(S(=O)(=O)c2cccs2)CC1,·,1,-12,-1,·,-8
c1ccc(-c2csc3ncn4cnnc4c23)cc1,1,-2,9,0,-1,32*
CCN(CC)CCCN1C(=O)C(=O)/C(=C(/O)c2ccc3c(c2)OCO3)C1c1ccccn1 (configuration not stated),-5,0,2,0,-1,7
CSc1nc2[nH]c3c(c2c2nncn12)CC(C)(C)OC3,-11,-2,·,-1,-3,11
Cc1sc2ncnc(SCC(=O)c3cccs3)c2c1C,34,-2,2,0,-1,3
Cc1oc(-c2ccccc2)nc1Cn1cccc1C1=NC(c2ccccc2)CO1 (configuration not stated),104*,0,32,0,-1,4
O=C(O)C1CSCN1S(=O)(=O)c1cccc2nsnc12 (configuration not stated),1,-1,·,9.7*,-1,-11
Cc1cc(/C=c2/sc3nc4ccccc4n3c2=O)c(C)n1-c1ccccn1,101*,8,·,1,-1,-10
COc1ccc(-n2ncc3c(N4CCC(C)CC4)ncnc32)cc1,-5,0,1,0,-1,3
O=C1c2[nH]nc(-c3ccccc3O)c2C(c2ccccc2)N1Cc1ccco1 (configuration not stated),-10,2,44*,0,-2,-8
COc1ccccc1N=c1scc(-c2ccc3c(c2)NC(=O)CO3)n1CC1CCCO1 (configuration not stated),8,1,6,0,1,-2
C=CCn1c2ccccc2c2nnc(SCC(=O)NC(C(=O)OC)C(C)C)nc21 (configuration not stated),-56,2,-6,-1,0,21
C=CCn1c(N)c(C(=O)OC(C)(C)C)c2nc3ccccc3nc21,-18,4,·,2,-2,12
SMILES,S1P1 ag-PAM,5HT1a ag,5-HT1A blocker,HTR1E agonist,S1P3 ag,5HT1E antag
COc1ccc(-c2cc(C(F)(F)F)n3nc(C(=O)N4CCOCC4)nc3n2)cc1,-8,-2,-21,0,0,-9
CCOC(=O)c1[nH]c2c(c1C)C(=O)CC(c1ccco1)C2 (configuration not stated),-10,-1,53*,0,-1,74*
O=C(NCC1CCCO1)C1C2C=CC3(CN(Cc4cccs4)C(=O)C13)O2 (configuration not stated),-11,-1,7,29*,-1,2
Cc1[nH]nc2c1C(C(C)C)C(C#N)=C(N)O2 (configuration not stated),-2,-6,12,0,0,0
COCCN1Cc2cccc(C(=O)NCc3ccc4c(c3)OCO4)c2C1=O,12,238*,1,0,-1,15
CCOC(=O)c1cccc(NC(=O)CSc2nnc(COc3ccc(Cl)cc3)o2)c1,-2,-1,-11,0,-1,1
Cc1cc(C(=O)CSc2nnc(C3COc4ccccc4O3)n2C)c(C)n1-c1ccc(F)cc1 (configuration not stated),29,-3,28,0,4,30*
COc1ccc(OC)c(-c2csc(N(Cc3ccco3)C(=O)c3cccs3)n2)c1,22,5,43*,2,-2,2
Cc1cc(NC(=O)CSc2nnc(Cc3ccccc3)o2)no1,·,0,-4,1,-1,7
C=CCOC(=O)c1[nH]c2c(c1C)C(=O)CC(c1ccco1)C2 (configuration not stated),2,-3,51*,0,-1,76*
CCN1c2ccccc2-c2nc3ccccc3n2C1c1ccccn1 (configuration not stated),3,3,20,1,0,-14
Oc1ccc(-c2nnc(SCC3CCCCC3)o2)cc1,113*,2,22,1,3,-15
CC(=O)N1CCc2cc(S(=O)(=O)NCCCN3CCN(Cc4ccccc4)CC3)ccc21,·,-1,16,35*,·,-3
CCOC(=O)N1CCC(NC(=O)c2cc3c(-c4ccccc4F)nn(C)c3s2)CC1,-16,1,7,1,-1,0
CCN(Cc1ccccc1)C(=O)CCCOc1ccccc1,-17,-1,27,0,0,-1
COc1cccc(-c2nn(C)c3sc(C(=O)NCc4ccccn4)cc23)c1,-14,-1,20,-1,-1,42*
Cn1c(=O)cc(OCC(=O)NCCCN2CCN(c3cccc(Cl)c3)CC2)c2ccccc21,-9,1,28,9.3*,0,2
CCCCNC1=C(Br)C(=O)CC(C)(C)C1,-15,0,·,-1,-4,1
CN(C)CCCN1C(=O)C(=O)/C(=C(/O)c2ccc3c(c2)OCCO3)C1c1ccccn1 (configuration not stated),4,81*,-1,0,-1,2
CN1/C(=C\C(=O)c2ccco2)C(C)(C)c2ccccc21,26,4,19,1,2,6
COc1ccc(-c2nc(-c3ccc(NC(=O)c4ccncc4)cc3)no2)cc1OC,123*,0,43*,1,0,29*
CCOc1ncccc1C(=O)OCc1cc(=O)n2c(n1)sc1ccccc12,-2,-3,-7,0,0,8
Cc1ccc(OCc2nc(-c3ccccc3)no2)c(C)c1,78*,-2,-1,0,-1,-4
